{"data": "Experimental data of several laboratories", "note": "Compare with care: the assays were run in different laboratories."}
{"SMILES": "CC(=O)O[C@@]12CO[C@@H]1C[C@H](O)[C@@]1(C)C(=O)[C@H](O)C3=C(C)[C@@H](OC(=O)[C@H](O)[C@@H](NC(=O)OC(C)(C)C)c4ccccc4)C[C@@](O)([C@@H](OC(=O)c4ccccc4)[C@H]21)C3(C)C", "cell line": "MDA-MB-436", "assay": "cell growth or viability, ATP luminescence", "setting": "72 h", "IC50": "0.0037 µM"}
{"SMILES": "COc1cc(Nc2nccc(-c3cnn4nc(OC)ccc34)n2)cc(C(F)(F)F)c1", "cell line": "SNU-840", "assay": "cell growth or viability, ATP luminescence", "IC50": "0.37 µM"}
{"SMILES": "CCn1c(-c2nnc(NC(=O)c3cc4c([nH]c5ccccc54)c(-c4ccc(C)cc4)n3)s2)cc2ccccc21", "cell line": "HL-60", "assay": "cell growth or viability, MTT", "setting": "72 h", "IC50": "39.6 µM"}
{"SMILES": "COc1cc(/C=C/C(=O)/C=C(O)/C=C/c2ccnc3ccccc23)ccc1O", "cell line": "CHO-K1", "assay": "cell growth or viability, MTT", "setting": "72 h", "IC50": "22.3 µM"}
{"SMILES": "CC1CS(=O)(=O)CCN1/N=C/c1ccc([N+](=O)[O-])o1 (centres unmarked)", "cell line": "RAW264.7", "assay": "cell growth or viability, MTT", "IC50": "31 µM"}
{"SMILES": "CC(C)CNC(=C\\C(=O)/C=C/c1cccnc1)/C=C/c1cccnc1", "cell line": "CHO-K1", "assay": "cell growth or viability, MTT", "setting": "72 h", "IC50": "17.7 µM"}
{"SMILES": "C(=C\\c1c[nH]c2ccccc12)/c1cc(/C=C/c2cccs2)[nH]n1", "cell line": "CHO-K1", "assay": "cell growth or viability, MTT", "setting": "72 h", "IC50": "0.9 µM"}
{"SMILES": "COc1ccccc1OCCNC(=O)COc1cccc2[nH]c3ccccc3c12", "cell line": "NCI-H1299", "assay": "cell growth or viability, CCK-8", "setting": "72 h", "IC50": "> 100 µM"}
{"SMILES": "CCSC(=O)c1ncn2c(=O)n(C)nnc12", "cell line": "D54", "assay": "cell growth or viability, resazurin", "setting": "7 days", "IC50": "8 µM"}
{"SMILES": "O=C1C=C(/C=C/c2cccnc2)N(CCCO)C(c2cccnc2)C1 (centres unmarked)", "cell line": "CHO-K1", "assay": "cell growth or viability, SRB", "setting": "72 h", "IC50": "> 75 µM"}
{"SMILES": "CCCNc1nc(NCCC)nc(Nc2ccc(Br)cc2)n1", "cell line": "SK-BR-3", "assay": "cell growth or viability, SRB", "setting": "72 h", "IC50": "22.5 µM"}
{"SMILES": "c1ccc2[nH]c(-c3ccc4c(c3)OCO4)nc2c1", "cell line": "human Rhabdomyosarcoma cell", "assay": "cell growth or viability, MTT", "setting": "48 h", "IC50": "> 100 µM"}
{"SMILES": "O=C(O)Cc1ccccc1Nc1c(Cl)cccc1Cl", "cell line": "RAW264.7", "assay": "reactive oxygen species, inhibitor", "setting": "LPS-stimulated", "IC50": "50.1 µM"}
{"SMILES": "O=C(/C=C(/C=C/c1cccnc1)NCCCO)/C=C/c1cccnc1", "cell line": "CHO-K1", "assay": "cell growth or viability, MTT", "setting": "72 h", "IC50": "> 75 µM"}
{"SMILES": "Cc1ccc2nc(-c3ccc([N+](=O)[O-])cc3)n(Cc3ccccc3)c2c1", "cell line": "human Rhabdomyosarcoma cell", "assay": "cell growth or viability, MTT", "IC50": "8.45 µM"}
{"SMILES": "COc1cccc2c1C(=O)c1c(O)c3c(c(O)c1C2=O)C[C@@](O)(C(=O)CO)C[C@@H]3O[C@H]1C[C@H](N)[C@H](O)[C@H](C)O1", "cell line": "CHO-K1", "assay": "cell growth or viability, MTT", "setting": "72 h", "IC50": "1.4 µM"}
{"SMILES": "Brc1ccc(Nc2nc(N/N=C\\c3c[nH]c4ccccc34)nc(Nc3ccccc3)n2)cc1", "cell line": "SK-BR-3", "assay": "cell growth or viability, SRB", "setting": "72 h", "IC50": "12.2 µM"}
{"SMILES": "Cc1ccc2nc(-c3ccco3)n(Cc3ccccc3)c2c1", "cell line": "human Rhabdomyosarcoma cell", "assay": "cell growth or viability, MTT", "IC50": "39.2 µM"}
{"SMILES": "CN(C)c1ccc(-c2nc3ccccn3c2NC(C)(C)C)cc1", "cell line": "Vero", "assay": "cell growth or viability, MTT", "setting": "48 h", "IC50": "87 µM"}
{"SMILES": "COc1cccc(-c2nc3ccc(C)cc3[nH]2)c1", "cell line": "human Rhabdomyosarcoma cell", "assay": "cell growth or viability, MTT", "setting": "48 h", "IC50": "22.3 µM"}
{"SMILES": "COc1ccccc1/C=C/CNCC(O)COc1cccc2ccccc12 (centres unmarked)", "cell line": "NCI-H1299", "assay": "cell growth or viability, CCK-8", "setting": "72 h", "IC50": "19.8 µM"}
{"SMILES": "O=C(/C=C(O)/C=C/c1cccnc1)/C=C/c1cccnc1", "cell line": "CHO-K1", "assay": "cell growth or viability, SRB", "setting": "72 h", "IC50": "10.5 µM"}
{"SMILES": "COc1ccccc1OCCNCC(O)COc1cccc2[nH]c3ccccc3c12 (centres unmarked)", "cell line": "NCI-H1299", "assay": "cell growth or viability, CCK-8", "setting": "72 h", "IC50": "32.4 µM"}
{"SMILES": "COc1cc(/C=C/C(=O)/C=C(O)/C=C/c2ccncc2)ccc1O", "cell line": "CHO-K1", "assay": "cell growth or viability, SRB", "setting": "72 h", "IC50": "17.7 µM"}
{"SMILES": "O=C(/C=C(/C=C/c1cccnc1)NCCO)/C=C/c1cccnc1", "cell line": "CHO-K1", "assay": "cell growth or viability, SRB", "setting": "72 h", "IC50": "> 75 µM"}
{"SMILES": "Cc1ccc2nc(-c3ccc(Cl)cc3)n(Cc3ccccc3Cl)c2c1", "cell line": "human Rhabdomyosarcoma cell", "assay": "cell growth or viability, MTT", "IC50": "41 µM"}
{"SMILES": "CC(C)(C)Nc1c(-c2ccc(N)cc2)nc2ccccn12", "cell line": "Vero", "assay": "cell growth or viability, MTT", "setting": "48 h", "IC50": "91 µM"}
{"SMILES": "COCCCNC(=C\\C(=O)/C=C/c1cccnc1)/C=C/c1cccnc1", "cell line": "CHO-K1", "assay": "cell growth or viability, MTT", "setting": "72 h", "IC50": "21.3 µM"}
{"SMILES": "COc1cc(N2CCC(N3CCN(C)CC3)CC2)ccc1Nc1ncc(Cl)c(Nc2ccccc2S(=O)(=O)C(C)C)n1", "cell line": "Rh30", "assay": "cell growth or viability", "setting": "72 h", "IC50": "0.3 µM"}
{"SMILES": "CSc1ccc(-c2nc3ccc(C)cc3n2Cc2ccccc2)cc1", "cell line": "human Rhabdomyosarcoma cell", "assay": "cell growth or viability, MTT", "IC50": "31.7 µM"}
{"SMILES": "Cc1[nH]c(/C=C2\\C(=O)Nc3ccc(S(=O)(=O)N(C)c4cccc(Cl)c4)cc32)c(C)c1C(=O)N1CCN(C)CC1", "cell line": "Rh30", "assay": "cell growth or viability", "setting": "72 h", "IC50": "4.7 µM"}
{"SMILES": "CC(C)(C)Nc1c(-c2ccccc2N)nc2ccccn12", "cell line": "Vero", "assay": "cell growth or viability, MTT", "setting": "48 h", "IC50": "90 µM"}
{"SMILES": "COc1cc(/C=C/C(=O)/C=C(O)/C=C/c2ccc[nH]2)ccc1O", "cell line": "CHO-K1", "assay": "cell growth or viability, SRB", "setting": "72 h", "IC50": "49 µM"}
{"SMILES": "Cn1nnc2c(Cl)ncn2c1=O", "cell line": "D54", "assay": "cell growth or viability, resazurin", "setting": "7 days", "IC50": "21 µM"}
{"SMILES": "COc1cc(/C=C/c2cc(/C=C/c3cccc4cnccc34)[nH]n2)ccc1O", "cell line": "CHO-K1", "assay": "cell growth or viability, SRB", "setting": "72 h", "IC50": "7.9 µM"}
{"SMILES": "COc1ccccc1CCCNCC(O)COc1cccc2[nH]c3ccccc3c12 (centres unmarked)", "cell line": "NCI-H1299", "assay": "cell growth or viability, CCK-8", "setting": "72 h", "IC50": "7.2 µM"}
{"SMILES": "O=C(/C=C(/C=C/c1cccnc1)NC1CCCCC1)/C=C/c1cccnc1", "cell line": "CHO-K1", "assay": "cell growth or viability, MTT", "setting": "72 h", "IC50": "16.8 µM"}
{"SMILES": "CCN(CC)C(=O)c1ncn2c(=O)n(C)nnc12", "cell line": "D54", "assay": "cell growth or viability, resazurin", "setting": "7 days", "IC50": "13 µM"}
{"SMILES": "CC(C)C[C@H](NC(=O)[C@H](Cc1ccccc1)NC(=O)c1cnccn1)B(O)O", "cell line": "NCI-H1437", "assay": "cell growth or viability, ATP luminescence", "IC50": "0.013 µM"}
{"SMILES": "C=CCn1c(-c2ccc([N+](=O)[O-])cc2)nc2ccc(C)cc21", "cell line": "human Rhabdomyosarcoma cell", "assay": "cell growth or viability, MTT", "IC50": "86 µM"}
{"SMILES": "COc1ccccc1NCCCNCC(O)COc1cccc2[nH]c3ccccc3c12 (centres unmarked)", "cell line": "NCI-H1299", "assay": "cell growth or viability, CCK-8", "setting": "72 h", "IC50": "8.9 µM"}
{"SMILES": "O=C(/C=C(O)/C=C/c1ccccn1)/C=C/c1c[nH]c2ccccc12", "cell line": "CHO-K1", "assay": "cell growth or viability, MTT", "setting": "72 h", "IC50": "22.3 µM"}
{"SMILES": "COc1ccccc1CNCC(O)COc1cccc2[nH]c3ccccc3c12 (centres unmarked)", "cell line": "NCI-H1299", "assay": "cell growth or viability, CCK-8", "setting": "72 h", "IC50": "14.8 µM"}
{"SMILES": "COc1cccc2c1C(=O)c1c(O)c3c(c(O)c1C2=O)C[C@@](O)(C(=O)CO)C[C@@H]3O[C@H]1C[C@H](N)[C@H](O)[C@H](C)O1", "cell line": "CHO-K1", "assay": "cell growth or viability, SRB", "setting": "72 h", "IC50": "2.4 µM"}
{"SMILES": "COc1ccccc1OCCN(C)CC(O)COc1cccc2[nH]c3ccccc3c12 (centres unmarked)", "cell line": "NCI-H1299", "assay": "cell growth or viability, CCK-8", "setting": "72 h", "IC50": "39.5 µM"}
{"SMILES": "O=C(/C=C(O)/C=C/c1ccc2ccccc2n1)/C=C/c1c[nH]c2ccccc12", "cell line": "CHO-K1", "assay": "cell growth or viability, SRB", "setting": "72 h", "IC50": "43.3 µM"}
{"SMILES": "C=CCn1c(-c2ccc(OC)c(OC)c2)nc2ccccc21", "cell line": "human Rhabdomyosarcoma cell", "assay": "cell growth or viability, MTT", "IC50": "50.4 µM"}
